Activity calls are given as the source filed them. The calls are words filed in the database; no cut-off is given here.
Key:
[1] = target: Glutamate carboxypeptidase 2 (Homo sapiens, UniProt Q04609); test: Inhibition of recombinant human glutamate carboxypeptidase 2 (44 to 750 residues) overexpressed in Drosophila Schneider S2 cells using [3H]-NAAG/NAAG as substrate preincubated for 15 mins followed by substrate addition measured after 20 mins by liquid scintillation counting method
In short: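 Radioenzymatic assay. rhGCPII (30 ng/mL) preincubated with inhibitor at varying concentrations for 15 min at 37 °C in 20 mM Tris, 150 mM NaCl, pH 8.0. Started with 0.31 μM NAAG plus 15 nM 3H-NAAG and run 20 min. Stopped with phosphate/EDTA/β-mercaptoethanol, pH 7.4. Released glutamate separated by ion exchange and counted by scintillation. IC50 obtained from inhibition curves.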

[2] = system: Plasma; test: Metabolic stability in mouse plasma at 10 uM measured upto 60 mins by LC-MS/MS analysis; format: ADME, cell-free; settings: 1 h
In short: (§1)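 Compounds at 10 μM spiked into mouse plasma and shaken at 37 °C. Triplicate aliquots taken at 0 and 60 min and quenched with 2 volumes of ice-cold acetonitrile containing losartan 5 μM as internal standard. Centrifuged and supernatant diluted with water. Parent loss and metabolites identified by LC–ESI-TOF on C18 using a formic acid/acetonitrile gradient and extracted-ion chromatograms.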

[3] = Prodrug conversion in Tris/NaCl buffer assessed as 4-Carboxy-alpha-[3-(hydroxyamino)-3-oxopropyl]-benzenepropanoic acid formation at pH 8
In short: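 Stability tested under the enzyme assay conditions: 30 min in aqueous buffer (20 mM Tris, 150 mM NaCl), pH 8.0.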

[4] = system: Plasma; test: Prodrug conversion in mouse plasma assessed as 4-Carboxy-alpha-[3-(hydroxyamino)-3-oxopropyl]-benzenepropanoic acid formation at 10 uM measured upto 60 mins by LC-MS/MS analysis; format: ADME, cell-free; settings: 1 h; in short: as §1
[5] = system: Plasma; test: (§2) Prodrug conversion in CD1 mouse plasma assessed as 4-Carboxy-alpha-[3-(hydroxyamino)-3-oxopropyl]-benzenepropanoic acid formation at 10 mg/kg equiv of 4-Carboxy-alpha-[3-(hydroxyamino)-3-oxopropyl]-benzenepropanoic acid after 30 mins by LC-MS/MS analysis; format: ADME, organism-based; settings: in vivo, 0.5 h
In short: (§3)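 Male CD-1 mice (25–30 g) given a single oral dose equivalent to 10 mg/kg of parent, in 50 mM HEPES-buffered saline at pH 7.4. Killed by pentobarbital at 30 min and blood taken by cardiac puncture into heparin. Plasma stored at −80 °C, then assayed for parent by LC-MS/MS on C18 with a formic acid/acetonitrile gradient. Mean ± SEM, n = 3.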

[6] = system: Plasma; test: Drug metabolism in mouse plasma assessed as 2-(4-(ethoxycarbonyl)benzyl)-5-(hydroxyamino)-5-oxopentanoic acid formation at 10 uM measured after 60 mins by LC-MS/MS analysis; format: ADME, cell-free; settings: 1 h; in short: as §1
[7] = system: Plasma; test: as §2, with “analysis relative to 4-Carboxy-alpha-[3-(hydroxyamino)-3-oxopropyl]-benzenepropanoic acid alone” for “analysis”; format: ADME, organism-based; settings: in vivo, 0.5 h; in short: as §3
[8] = system: Rattus norvegicus; test: Analgesic activity in Sprague-Dawley rat assessed as reduction in chronic constriction injury induced hyperalgesic neuropathic pain on ligated side at 100 mg/kg/day administered via oral gavage measured upto 8 days relative to vehicle-treated control; format: functional, organism-based
In short: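 Male Sprague–Dawley rats (200–250 g; n = 10–15 per group) received sciatic nerve constriction with four loose 4.0 chromic gut ligatures spaced 1 mm apart. Testing began 10 days after surgery. Dosing was daily by oral gavage, given 1 h before testing on test days. Hind-paw withdrawal latency to a plantar thermal stimulus (Hargreaves) was read to 0.1 s, with normal response within 15 s. Difference score was nonligated minus ligated latency. Sessions were twice weekly, and groups were compared by t-test versus control.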

[9] = system: Rattus norvegicus; test: Analgesic activity in Sprague-Dawley rat assessed as reduction in chronic constriction injury induced hyperalgesic neuropathic pain on ligated side at 4.6 mg/kg/day administered via oral gavage measured upto 8 days relative to vehicle-treated control; format: functional, organism-based
In short: (§4)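 Male Sprague–Dawley rats (200–250 g; n = 10–15 per group) with sciatic nerve loosely ligated (four 4.0 chromic gut ligatures, 1 mm apart). Testing began 10 days post-surgery. Plantar thermal stimulus (Hargreaves) applied to the hind paw, withdrawal latency read to 0.1 s. Dosed daily by oral gavage, and 1 h before each test session. Two sessions per week; compared with vehicle by Student's t-test.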

[10] = system: Rattus norvegicus; test: Effect on response latency to thermal stimulus in Sprague-Dawley rat at 4.6 mg/kg administered via oral gavage relative to vehicle-treated control; format: organism-based; settings: in vivo; in short: as §4

Glutamate carboxypeptidase 2, sequence (Q04609 whole entry, the tested form may be a part): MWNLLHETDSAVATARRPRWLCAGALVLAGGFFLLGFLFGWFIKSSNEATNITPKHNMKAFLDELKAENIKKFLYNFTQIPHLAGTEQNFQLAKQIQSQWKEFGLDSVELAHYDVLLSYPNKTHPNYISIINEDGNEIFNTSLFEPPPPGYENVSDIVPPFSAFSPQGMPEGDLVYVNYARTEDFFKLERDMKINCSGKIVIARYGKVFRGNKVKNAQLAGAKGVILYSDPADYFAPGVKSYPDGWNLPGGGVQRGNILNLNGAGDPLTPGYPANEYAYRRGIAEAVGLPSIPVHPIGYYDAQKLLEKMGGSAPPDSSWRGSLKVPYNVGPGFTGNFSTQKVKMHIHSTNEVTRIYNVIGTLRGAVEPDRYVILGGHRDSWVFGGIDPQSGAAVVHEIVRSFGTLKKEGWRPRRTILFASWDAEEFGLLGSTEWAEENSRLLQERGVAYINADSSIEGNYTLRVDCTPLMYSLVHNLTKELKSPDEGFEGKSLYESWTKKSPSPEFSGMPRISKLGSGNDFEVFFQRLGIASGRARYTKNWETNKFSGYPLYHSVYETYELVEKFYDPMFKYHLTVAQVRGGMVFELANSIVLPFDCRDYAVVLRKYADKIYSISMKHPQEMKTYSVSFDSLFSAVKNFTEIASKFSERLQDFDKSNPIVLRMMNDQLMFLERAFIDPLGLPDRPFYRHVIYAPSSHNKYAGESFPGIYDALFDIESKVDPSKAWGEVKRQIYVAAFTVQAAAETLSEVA

Question: For O=C(CCC(Cc1ccc(C(=O)O)cc1)C(=O)O)NO (centres undefined), which IC50 [1] is on record?
Answer: 0.04 µM

Question: And the Stability [2]?
Answer: Stable

Question: Which IC50 [1] does the source give for CC(=O)ONC(=O)CCC(Cc1ccc(C(=O)O)cc1)C(=O)O (centres undefined) here?
Answer: > 5 µM

Question: For Cc1oc(=O)oc1CONC(=O)CCC(Cc1ccc(C(=O)O)cc1)C(=O)O (centres undefined), which Drug metabolism [3] is on record?
Answer: Metabolite detected

Question: For CCOC(=O)c1ccc(CC(CCC(=O)NOCc2ccc(OC(C)=O)cc2)C(=O)O)cc1 (centres undefined), which IC50 [1] is on record?
Answer: > 5 µM

Question: And the Drug metabolism [4]?
Answer: Metabolite_Notdetected

Question: And the Drug metabolism [5]?
Answer: Metabolite_Notdetected

Question: What about the Drug metabolism [6] of the same compound?
Answer: Metabolite_Detected

Question: With CC(=O)Oc1ccc(CONC(=O)CCC(Cc2ccc(C(=O)OCOC(=O)OC(C)C)cc2)C(=O)O)cc1 (centres undefined) as the compound, how does the IC50 [1] read?
Answer: > 5 µM

Question: What about the Drug metabolism [4] of the same compound?
Answer: Metabolite_Detected

Question: And the “fold change (FC)” value [7]?
Answer: 4

Question: With NCC1(CC(=O)O)CCCCC1 as the compound, how does the Activity [8] read?
Answer: Active

Question: Which results are given for CCOC(=O)c1ccc(CC(CCC(=O)NOCc2ccc(OC(C)=O)cc2)C(=O)OCC)cc1 (centres undefined)?
Answer: IC50 [1]: > 5 µM; Drug metabolism [5]: Metabolite_Notdetected

Question: Which IC50 [1] does the source give for CC(=O)Oc1ccc(CONC(=O)CCC(Cc2ccc(C(=O)O)cc2)C(=O)O)cc1 (centres undefined) here?
Answer: > 5 µM

Question: What about the Activity [9] of the same compound?
Answer: Active

Question: And the Drug metabolism [4]?
Answer: Metabolite_Detected

Question: And the “fold change (FC)” value [7]?
Answer: 5

Question: What about the Activity [10] of the same compound?
Answer: Non-Toxic

Reference: ChEMBL document CHEMBL4017492, “Discovery of a para-Acetoxy-benzyl Ester Prodrug of a Hydroxamate-Based Glutamate Carboxypeptidase II Inhibitor as Oral Therapy for Neuropathic Pain” (J Med Chem, 2017)
